Screening data from PubChem.
STK33 kinase inh – inhibitors of human STK33 kinase; Q9BYT3; purified STK33, MBP phosphorylation, ADP-Glo luminescence; inhibition, % at 10 µM; hit rate 0.073% among 320,000;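 active = inhibition at or above 25%, using the most active replicate where run in duplicate; inactive = inhibition below 25%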
Dyrk1A ADPGlo – inhibitors of rat Dyrk1A kinase; Q63470; ADP-Glo luminescence, NFATc1 peptide; inhibition, % at 12.5 µM; hit rate 0.43% among 310,000; in the data active = inhibition above about 50%;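 also: plate controls were vehicle with enzyme for no effect and no enzyme for full effect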
GSK3 alpha inh – human GSK-3 alpha kinase inhibition; ADP-Glo luminescence, 60 min; inhibition, % at 10 µM; P49840; AID 2650; hit rate 0.1% among 320,000;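 active = more than half of replicates show inhibition above 20%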;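 also: GST-tagged GSK-3 alpha with peptide substrate and 25 µM ATP; 0% = DMSO neutral wells and 100% = GW8510 positive control wells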
Target sequence (P49840 whole entry, looked up): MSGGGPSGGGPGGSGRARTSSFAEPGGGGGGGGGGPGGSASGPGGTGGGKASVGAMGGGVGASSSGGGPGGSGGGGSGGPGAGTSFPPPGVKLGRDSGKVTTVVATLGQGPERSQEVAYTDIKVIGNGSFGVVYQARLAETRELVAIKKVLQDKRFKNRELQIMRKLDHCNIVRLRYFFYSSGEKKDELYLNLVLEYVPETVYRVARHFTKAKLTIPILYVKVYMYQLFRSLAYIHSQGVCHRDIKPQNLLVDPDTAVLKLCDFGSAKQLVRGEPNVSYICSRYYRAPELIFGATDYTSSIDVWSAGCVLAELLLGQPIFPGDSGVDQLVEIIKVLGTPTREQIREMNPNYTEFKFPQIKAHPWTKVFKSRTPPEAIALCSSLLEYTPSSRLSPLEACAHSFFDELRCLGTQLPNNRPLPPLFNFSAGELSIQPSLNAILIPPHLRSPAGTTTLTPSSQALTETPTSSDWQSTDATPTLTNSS
GSK3B inh – human GSK3beta kinase inhibition; P49841; GST-GSK3beta kinase, ADP-Glo luminescence, 60 min; active compounds read low; activity score (negative = inhibition), % at 10 µM; hit rate 0.038% among 300,000; AID 2097;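 active = more than half of replicate wells score below -50%, meaning over 50% inhibition versus plate controls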;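 also: 0% = median DMSO wells and -100% = median GW8510 positive control wells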
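Test system: GST-tagged human GSK3beta kinase, cell-free; evaluation: activity score scaled between in-plate DMSO and GW8510 controls; measured by: ADP-Glo luminescence; incubation: 60 min reaction, RT; benchmarks: DMSO and 20 µM GW8510; reagent: peptide substrate plus 25 µM ATP (final); medium: Tris/MgCl2 kinase buffer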
Dyrk1A artifact – ADP-Glo luciferase interference, Dyrk1A counter-screen. 1,300 tested, under 10 active. ADP-Glo luciferase artifact assay, no Dyrk1A, luminescence. shares compounds with Dyrk1A ADPGlo. AC50, µM (doses to about 12 µM), without a hit: top-dose activity change, negative = inhibition;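 active = fitted half-maximal dose AC50 no more than ten times the top valid tested dose, with luminescence dropping as dose rises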
Numbers without * were called inactive. The entries come from a sample that favours hits as a whole.

Screening CCc1ccc(C(=O)Nc2cccc(-c3nn[nH]n3)c2)s1 returned STK33 kinase inh -1, Dyrk1A ADPGlo 83*, GSK3 alpha inh 1, GSK3B inh 3 and Dyrk1A artifact 10%.
Screening Cc1[nH][nH]c(=O)c1N=Nc1ccc(S(N)(=O)=O)cc1 returned STK33 kinase inh 3, GSK3 alpha inh 59* and GSK3B inh -22.
Screening CCOC1(OCC)N=C(N)C2(C#N)C(c3ccc(NC(C)=O)cc3)C12C#N (configuration not stated) returned STK33 kinase inh 13, Dyrk1A ADPGlo 36, GSK3 alpha inh 60* and GSK3B inh 3.
Cc1nc(NC(=O)c2ccc(Cl)cc2)sc1-c1csc(Nc2cccc(F)c2)n1 was read as STK33 kinase inh 0, GSK3 alpha inh 3 and GSK3B inh 2.
For O=c1cc(-c2ccc(O)cc2)oc2c(O)c(O)c(O)c(O)c12 the results were STK33 kinase inh 16, Dyrk1A ADPGlo 54*, GSK3 alpha inh 10 and Dyrk1A artifact 10%.
For Cn1c(-c2nnn(-c3ccc(F)cc3)n2)cc2ccccc21 the results were STK33 kinase inh -1, GSK3 alpha inh -1 and GSK3B inh -1.
For COC(=O)c1ccc(OC(=O)C2CSC3(C)CCC(=O)N23)cc1 (configuration not stated) the results were STK33 kinase inh -1, GSK3 alpha inh -1 and GSK3B inh 4.
CS(=O)(=O)c1ccc(-c2cn3cc(C(=O)O)ccc3n2)cc1 was read as STK33 kinase inh 8, Dyrk1A ADPGlo 77*, GSK3 alpha inh -2, GSK3B inh 2 and Dyrk1A artifact 8%.
For Cc1ccc(NC2=C(N3CCCCC3)C(=O)c3ccccc3C2=O)cc1 the results were STK33 kinase inh -1, Dyrk1A ADPGlo 52*, GSK3 alpha inh -1, GSK3B inh 0 and Dyrk1A artifact 9%.
For COc1ccc(C(=O)CCC(=O)Nc2cccnc2)cc1OC the results were STK33 kinase inh -2, Dyrk1A ADPGlo -1, GSK3 alpha inh 2 and GSK3B inh 4.
`CCOc1cc(N2CCOCC2)c(OCC)cc1NC(=O)c1ccc(OCc2c(C)noc2C)c(OC)c1` gave STK33 kinase inh -1, Dyrk1A ADPGlo -4, GSK3 alpha inh -3 and GSK3B inh 2.
CC(=O)Nc1cccc(-c2nn[nH]n2)c1 was read as STK33 kinase inh 0, Dyrk1A ADPGlo 42, GSK3 alpha inh 7 and GSK3B inh 2.
CN1CCc2c(sc3nc(NN)n(-c4ccc(Cl)cc4)c(=O)c23)C1 was read as STK33 kinase inh 1, Dyrk1A ADPGlo 63*, GSK3 alpha inh 2, GSK3B inh 0 and Dyrk1A artifact 6%.
For COc1ccc(S(=O)(=O)NC(C)C(=O)N2CCCC2)cc1C (configuration not stated) the results were STK33 kinase inh 1, Dyrk1A ADPGlo 4, GSK3 alpha inh 6 and GSK3B inh 3.
CCOC(=O)c1nnn(-c2nonc2N)c1-c1ccc(OCC)cc1 was read as STK33 kinase inh 0, Dyrk1A ADPGlo 27, GSK3 alpha inh 50* and GSK3B inh -35.
For O=C(COc1ccccc1)Nc1cccc(-c2cn3cccnc3n2)c1 the results were STK33 kinase inh 3, Dyrk1A ADPGlo 54*, GSK3 alpha inh 2, GSK3B inh 1 and Dyrk1A artifact 8%.
COc1cccc(-c2ccc(NC(=O)C3CCCN(Cc4nccn4C)C3)cc2)c1 (configuration not stated) was read as STK33 kinase inh -1, Dyrk1A ADPGlo 1, GSK3 alpha inh -4 and GSK3B inh 2.
For Cc1cc(C)cc(NC(=S)Nc2ccc3cn[nH]c3c2)c1 the results were Dyrk1A ADPGlo 48 and GSK3B inh -4.
Screening Cc1ccc(NC(=S)Nc2ccc3cn[nH]c3c2)cc1 returned STK33 kinase inh 9, Dyrk1A ADPGlo 63*, GSK3 alpha inh -2, GSK3B inh 1 and Dyrk1A artifact 12%.
`COc1ccc(-c2nc(N)ncc2-c2ccccc2OC)c(O)c1` gave STK33 kinase inh 4, Dyrk1A ADPGlo 51*, GSK3 alpha inh 12, GSK3B inh 1 and Dyrk1A artifact 7%.
O=c1cc(-c2ccco2)oc2c1ccc1ccccc12 was read as STK33 kinase inh 1, Dyrk1A ADPGlo 59*, GSK3 alpha inh 3, GSK3B inh -1 and Dyrk1A artifact 7%.
For NC(=S)Nc1ccc2cn[nH]c2c1 the results were STK33 kinase inh 4, Dyrk1A ADPGlo 38, GSK3 alpha inh 4 and GSK3B inh 0.
`Cc1ccccc1NC(=O)C1CCCN1S(=O)(=O)c1ccc2c(c1)n(C)c(=O)c(=O)n2C` (configuration not stated) gave STK33 kinase inh -3, Dyrk1A ADPGlo 58*, GSK3 alpha inh 1, GSK3B inh 3 and Dyrk1A artifact 6%.
